Measurements taken from ChEMBL document CHEMBL5154824, “Design and synthesis of multifunctional microtubule targeting agents endowed with dual pro-apoptotic and anti-autophagic efficacy” (Eur J Med Chem, 2022).
Calls of active or inactive are those of the source. No cut-off for these calls is given here.

Experiments:
HL-60 [1] = test: Induction of autophagy in human HL-60 cells assessed as increase in p62 protein level at 10 uM […] by Immunoblotting analysis; type: functional, cell-based
[2] = Metabolic stability in human liver microsomes assessed as half life by HPLC analysis; type: ADME, Microsome
Summary of the method: (§1)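 Compound incubated with human liver microsomes plus an NADPH-generating system. Log % of compound recovered (100% at 0 min) was plotted against incubation time and fitted to a monoexponential decay. Controls were boiled microsomes, or microsomes without NADPH-GS, at 37 °C for 60 min.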

Tubulin (Homo sapiens) [3] = molecular target: T1, Tubulin (Homo sapiens) (UniProt P68371+Q9H4B7+P0DPH7+P68366+Q13509+Q71U36+P04350+Q3ZCM7+P07437+P68363+Q9BQE3+Q6PEY2+Q13885+Q9BVA1+Q9BUF5); test: Binding affinity to microtubule polymerization (unknown origin) assessed as formation of microtubule at 27.5 uM measured for 2 hrs by plate reader method; type: protein-complex assay
Summary of the method: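 25 μM tubulin in GAB buffer with compound at 27.5 μM or DMSO vehicle; podophyllotoxin 27.5 μM as destabiliser control. Polymerisation started by raising temperature from 4 to 37 °C at time 0; microtubule formation followed as absorbance increase over time.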

Ca9-22 [4] = test: Cytotoxicity against human Ca9-22 cells assessed as reduction in cell viability measured after 48 hrs by alamar blue viability assay; type: functional, cell-based; conditions: Ca9-22, 48 h
Summary of the method: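 Oral squamous carcinoma cells were exposed for 48 h to at least 8 increasing concentrations. Viability was read by AlamarBlue. IC50 is the concentration that halves viability, taken as the mean ± SD of at least three independent experiments.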

[5] = Induction of Pro-apoptosis in human HL-60 cells assessed as increase in apoptotic cells at 10 uM after 48 hrs by Annexin-V/PI-staining based flow cytometry; type: functional
HeLa [6] = test: Induction of morphological changes in human HeLa cells assessed as effect on actin cytoskeleton at 10 uM incubated for 3 hrs by phalloidin staining based laser scanning confocal microscopic analysis; type: functional, cell-based
Summary of the method: (§2)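 HeLa cells in growth medium were treated at 1 or 10 μM, with BafA1 300 nM as reference, for 3 h. Cells were fixed in 4% PFA, stained with anti-GM130 for the Golgi and AF647-phalloidin for actin, and imaged by laser scanning confocal microscopy.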

SCC-4 = test: Induction of autophagy in human SCC-4 cells assessed as increase in LC3-II to LC3-I ratio at 10 uM incubated for 30 mins in presence of EBSS followed by compound addition and measured after 3 hrs by Western blot analysis; type: functional, cell-based
Summary of the method: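 SCC4 cells were pre-incubated with or without EBSS for 30 min, then given 10 μM compound, with 10 μM chloroquine as reference, for 3 h. LC3-I/II was assessed by Western blot with GAPDH loading control. The LC3-II/LC3-I ratio came from densitometry, as mean ± SEM of four experiments, with an unpaired one-tailed t-test.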

[7] = Metabolic stability in human liver microsomes assessed as apparent decay constant by HPLC analysis; type: ADME, Microsome; summary of the method: as §1
HL-60 [8] = test: Induction of autophagy in human HL-60 cells assessed as increase in LC3-II protein level at 10 uM measured up to 1 hr by Immunoblotting analysis; type: functional, cell-based
KYSE-520 cell line = test: Cytotoxicity against human KYSE520 cells assessed as inhibition of cell growth measured after 72 hrs by alamar blue viability assay; type: functional, cell-based; conditions: KYSE-520, 72 h
Summary of the method: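 KYSE-520 oesophageal cells were exposed to at least 8 increasing concentrations for 48 h or 72 h. Viability was read out to give IC50, as the mean ± SD of at least three independent experiments.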

HeLa [9] = test: Inhibition of autophagosome degradationin human HeLa cells at 1 uM incubated for 3 hrs with HBSS medium by immunofluorescence based laser scanning confocal microscopic analysis; type: functional, cell-based
Summary of the method: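 HeLa cells were treated in HBSS at 1 or 10 μM, with BafA1 300 nM as reference, for 3 h. After fixation in ice-cold methanol, LC3 and LAMP1 were immunostained. Laser scanning confocal microscopy assessed autophagosome number and LC3/LAMP1 colocalisation.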

[10] = molecular target: Mitogen-activated protein kinase; ERK1/ERK2 (Homo sapiens) (UniProt P27361+P28482); test: Inhibition of ERK1/2 phosphorylation in human HL-60 cells at 10 uM measured after 2 hrs by Immunoblotting analysis; type: cell-based
Mitogen-activated protein kinase; ERK1/ERK2 (Homo sapiens), sequence (P27361 whole entry, looked up): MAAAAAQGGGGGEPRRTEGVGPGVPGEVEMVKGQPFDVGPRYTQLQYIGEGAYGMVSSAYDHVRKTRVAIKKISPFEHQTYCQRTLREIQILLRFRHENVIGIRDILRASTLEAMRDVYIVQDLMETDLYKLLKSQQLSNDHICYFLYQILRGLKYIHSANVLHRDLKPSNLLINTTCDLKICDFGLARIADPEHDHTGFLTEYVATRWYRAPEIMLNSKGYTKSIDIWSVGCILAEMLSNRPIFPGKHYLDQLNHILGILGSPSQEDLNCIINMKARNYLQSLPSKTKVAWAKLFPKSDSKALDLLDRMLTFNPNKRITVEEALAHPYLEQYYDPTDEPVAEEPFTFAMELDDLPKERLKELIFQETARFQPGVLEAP
Mitogen-activated protein kinase; ERK1/ERK2 (Homo sapiens), sequence (P28482 whole entry, looked up): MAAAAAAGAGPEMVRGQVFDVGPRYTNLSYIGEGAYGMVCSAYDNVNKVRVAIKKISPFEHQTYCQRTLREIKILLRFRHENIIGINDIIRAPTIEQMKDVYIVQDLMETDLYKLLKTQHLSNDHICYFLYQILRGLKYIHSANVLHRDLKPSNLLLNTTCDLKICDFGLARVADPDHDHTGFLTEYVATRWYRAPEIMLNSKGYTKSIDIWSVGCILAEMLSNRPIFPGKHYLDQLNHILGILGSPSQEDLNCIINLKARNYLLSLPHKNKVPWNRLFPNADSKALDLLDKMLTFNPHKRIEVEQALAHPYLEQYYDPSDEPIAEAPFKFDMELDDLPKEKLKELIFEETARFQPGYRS
Summary of the method: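 HL-60 cells were treated at 10 μM or with DMSO vehicle for 2 h. Phospho-NF-κB and phospho-Erk1/2 were immunoblotted and quantified by densitometry relative to β-tubulin. Data are mean ± SD (n = 2), analysed by one-way ANOVA.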

HeLa [11] = test: Induction of morphological changes in human HeLa cells assessed as golgi complex fragmentation at 1 uM incubated for 3 hrs by phalloidin staining based laser scanning confocal microscopic analysis; type: functional, cell-based; summary of the method: as §2
HeLa [12] = test: Cytotoxicity against human HeLa cells assessed as inhibition of cell growth measured after 48 hrs by MTT assay; type: functional, cell-based
Summary of the method: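 MTT assay. Cells were exposed for 48 h to increasing concentrations of compound. Ovarian A2780 was paired with its P-gp-overexpressing A2780AD counterpart, and HeLa with HeLa β3, which overexpresses the tubulin β3 isotype. IC50 is the mean ± SD of three independent experiments.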

Albumin = Albumin (Bos taurus, UniProt P02769); test: Binding affinity to bovine serum albumin assessed as increase in fluorescence intensity; conditions: cattle
Albumin, sequence (P02769 whole entry): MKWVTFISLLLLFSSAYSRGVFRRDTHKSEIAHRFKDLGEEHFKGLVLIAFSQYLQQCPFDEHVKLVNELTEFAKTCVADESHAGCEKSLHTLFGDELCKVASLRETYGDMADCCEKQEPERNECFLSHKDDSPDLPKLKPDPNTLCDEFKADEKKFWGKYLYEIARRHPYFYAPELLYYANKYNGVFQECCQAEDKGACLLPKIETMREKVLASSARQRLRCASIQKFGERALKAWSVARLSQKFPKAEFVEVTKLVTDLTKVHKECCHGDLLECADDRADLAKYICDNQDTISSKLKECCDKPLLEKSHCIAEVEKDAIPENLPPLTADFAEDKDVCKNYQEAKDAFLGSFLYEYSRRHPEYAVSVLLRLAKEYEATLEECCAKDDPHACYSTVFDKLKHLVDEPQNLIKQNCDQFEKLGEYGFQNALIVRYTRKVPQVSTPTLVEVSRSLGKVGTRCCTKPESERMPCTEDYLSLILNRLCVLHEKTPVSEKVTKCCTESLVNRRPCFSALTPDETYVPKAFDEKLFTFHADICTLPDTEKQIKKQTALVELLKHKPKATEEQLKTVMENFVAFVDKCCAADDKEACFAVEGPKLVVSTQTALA
Summary of the method: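 Saturation assay: compound fixed at 1 μM was incubated with increasing amounts of BSA. Fluorescence was read with excitation at 350 nm and emission at 450 nm in a plate reader.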

[13] = Cytotoxicity against human FLO-1 cells assessed as inhibition of cell growth measured after 72 hrs by MTT assay; type: functional, cell-based; conditions: FLO-1, 72 h
Summary of the method: (§3)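 Oesophageal adenocarcinoma lines were exposed to at least 8 increasing concentrations for 72 h. Viability was measured by MTT. IC50 is the mean ± SD of at least three independent experiments.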

Ca9-22 [14] = test: Induction of apoptosis in human Ca9-22 cells assessed as increase in apoptotic cells at 0.5 uM after 48 hrs by Annexin V-FITC/PI staining based flow cytometry method; type: functional, cell-based
Summary of the method: (§4)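 Ca9.22 or TR146 cells were seeded at 30×10^4 cells/mL and treated with 500 nM compound or 1% EtOH (v/v) vehicle for 48 h. Annexin V/PI staining was read by flow cytometry, gating 10,000 cells on vehicle-treated cells. Data are mean ± SEM (n = 3).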

Tubulin (Homo sapiens) [15] = molecular target: T1, Tubulin (Homo sapiens); test: Inhibition of tubulin (unknown origin) assembly measured at 5 uM by fluorescence assay; type: protein-complex assay
Tubulin (Homo sapiens) [16] = molecular target: T1, Tubulin (Homo sapiens); test: Binding affinity to tubulin (unknown origin) using podophyllotoxin by Competition assay; type: protein-complex assay
Summary of the method: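 Fluorescence competition: compound and tubulin at equal concentrations (0.1, 0.5 or 1 μM each) titrated with podophyllotoxin up to 10 μM; excitation 350 nm, emission read at 450 nm on plate reader; displacement judged as fluorescence decrease.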

TR146 = test: Induction of apoptosis in human TR146 cells assessed as increase in apoptotic cells at 0.5 uM after 48 hrs by Annexin V-FITC/PI staining based flow cytometry method; type: functional, cell-based; summary of the method: as §4
[17] = Cytotoxicity against human SKGT4 cells assessed as inhibition of cell growth measured after 72 hrs by MTT assay; type: functional, cell-based; conditions: SKGT4, 72 h; summary of the method: as §3
[18] = Cytotoxicity against human MFD-1 cells assessed as inhibition of cell growth measured after 72 hrs by MTT assay; type: functional, cell-based; conditions: MFD-1, 72 h; summary of the method: as §3

Row | SMILES | Activity (HL-60 [1]) | half-life [2] [h] | Activity (Tubulin (Homo sapiens) [3]) | IC50 (Ca9-22 [4]) [nM] | Activity [5] | Activity (SCC-4) | k el [7] [s⁻¹] | Activity (HL-60 [8]) | IC50 (KYSE-520 cell line) [nM] | inhibition [10] | further results
1 | O=C(OC1=C(c2cccc3ncccc23)Oc2cc3ccccc3cc2-n2cccc21)C1CCNCC1 | Active | 1.52 | Active | 2000 | >=70% | Active | 0.000127 | Active | 890 | Active | Activity (HeLa [6]): Active; Activity (HeLa [9]): Active; Activity (HeLa [11]): Active
2 | CN1CCN(C(=O)OC2=C(c3cccc4ncccc34)Oc3cc4ccccc4cc3-n3cccc32)CC1 | Active | 0.513 | Active | 130 | >=70% | Active | 0.000367 | Active | 1680 | Active | IC50 (HeLa [12]): 469 nM; Activity (Albumin): Active; IC50 [13]: 400 nM; Activity (Ca9-22 [14]): Active; inhibition (Tubulin (Homo sapiens) [15]): 100%; Activity (Tubulin (Homo sapiens) [16]): Active; Activity (TR146): Active; IC50 [17]: 550 nM; IC50 [18]: 1210 nM
